These results are taken from ChEMBL document CHEMBL1143844, “Biochemical studies on the mechanism of human immunodeficiency virus type 1 reverse transcriptase resistance to 1-(beta-D-dioxolane)thymine triphosphate” (Antimicrob Agents Chemother, 2007).

The nature of assay [1]: Inhibition of HIV1 reverse transcriptase 41L/67N/70R/184V/210W/215Y mutant in presence of 5 mM ATP by heteropolymeric DNA polymerase assay. Also noted: species or system Human immunodeficiency virus 1. Summed up: (§1)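 Heteropolymeric DNA polymerase assay with ATP added at 5 mM. Purified HIV-1 RT at 30–100 pM acts on a plate-bound DNA primer with a 5′-A12-(GTCA)5-3′ template. dATP, dGTP, dCTP and BrdUTP at 1.0 μM each. Incubation 180 min at 33°C. BrdUMP incorporation read via anti-BrdU-AP at 405 nm after NaOH dehybridization. IC50 from seven inhibitor concentrations, at least two experiments in duplicate.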

Assay [2] can be described thus: Inhibition of HIV1 reverse transcriptase 75I/77L/116Y/151M/184V mutant by heteropolymeric DNA polymerase assay. Set-up: species or system Human immunodeficiency virus 1. Summed up:
(§2)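 Purified p66/p51 HIV-1 RT, or p66 homodimer for 65R, at 30–100 pM (about 1.5–4.5 mU/well). Plate-bound 18-mer DNA primer on a 50-base 5′-A12-(GTCA)5-3′ DNA template. dATP, dGTP, dCTP and BrdUTP at 1.0 μM each, no ATP. Buffer: HEPES 50 mM pH 7.3, 10 mM MgCl2. Incubation 180 min at 33°C, NaOH dehybridization, anti-BrdU-AP tracer, A405. IC50 from seven inhibitor concentrations, at least two experiments in duplicate.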

The nature of assay [3]: Inhibition of HIV1 pNL4-3 reverse transcriptase 115F mutant by heteropolymeric DNA polymerase assay. Set-up: species or system Human immunodeficiency virus 1. Summed up:
as §2

Assay [4] addresses T1, Human immunodeficiency virus type 1 reverse transcriptase (Human immunodeficiency virus 1, UniProt Q72547). Kind of assay: Inhibition of HIV1 pNL4-3 reverse transcriptase wild type pNL4-3 in presence of 5 mM ATP by heteropolymeric DNA polymerase assay. Summed up:
(§3)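 Heteropolymeric DNA assay with 5 mM ATP added: immobilized 18-mer primer, 5′-A12-(GTCA)5 50-mer template, dATP/dGTP/dCTP/BrdUTP at 1.0 μM each, HEPES 50 mM pH 7.3, MgCl2 10 mM. RT 30–100 pM, incubated at 33°C for 180 min. NaOH strand separation, then anti-BrdU-AP detection at 405 nm. IC50 fitted from seven inhibitor concentrations; two to four runs in duplicate.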

A short description of assay [5]: Inhibition of HIV1 reverse transcriptase 75I/77L/116Y/151M mutant in presence of 5 mM ATP by heteropolymeric DNA polymerase assay. Set-up: species or system Human immunodeficiency virus 1. Summed up:
as §1

Assay [6] can be described thus: Inhibition of HIV1 reverse transcriptase wild type HXB2(a) in presence of 5 mM ATP by heteropolymeric DNA polymerase assay. Also noted: species or system Human immunodeficiency virus 1. The essentials: as §3
A short description of assay [7]: Inhibition of HIV1 reverse transcriptase 75I/77L/116Y/151M mutant by heteropolymeric DNA polymerase assay. Also noted: species or system Human immunodeficiency virus 1. The essentials:
as §2

Assay [8] can be described thus: Inhibition of HIV1 reverse transcriptase wild type HXB2(a) in presence of 1 uM dNTP by heteropolymeric DNA polymerase assay. Also noted: species or system Human immunodeficiency virus 1. Summed up:
(§4)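 Heteropolymeric DNA assay containing 5 mM ATP on the 5′-A12-(GTCA)5 template, with each dNTP (BrdUTP in place of TTP) at 1 μM or, in the modified version, 20 μM. HEPES 50 mM pH 7.3, MgCl2 10 mM, 33°C for 180 min, then NaOH step and anti-BrdU-AP readout at 405 nm. Mean IC50 from at least two runs in duplicate.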

Assay [9] is described as follows: Inhibition of HIV1 reverse transcriptase wild type HXB2(a) in presence of 5'-A12-(GTCA)5-3' by heteropolymeric DNA polymerase assay. Also noted: species or system Human immunodeficiency virus 1. The essentials: as §4
Assay [10] can be described thus: Inhibition of HIV1 reverse transcriptase 184V mutant by heteropolymeric DNA polymerase assay. Also noted: species or system Human immunodeficiency virus 1. The essentials: as §2
The nature of assay [11]: Inhibition of HIV1 reverse transcriptase 41L/69S-SG/210W/215Y mutant in presence of 5'-A12-(GTCA)5-3' by heteropolymeric DNA polymerase assay.
In assay [12] the target is T1, Human immunodeficiency virus type 1 reverse transcriptase. Kind of assay: Inhibition of HIV1 pNL4-3 reverse transcriptase wild type pNL4-3 by heteropolymeric DNA polymerase assay. Summed up:
(§5)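 Heteropolymeric assay without ATP: plate-bound 18-mer DNA primer (~110 nM) with 50-mer 5′-A12-(GTCA)5 template (190 nM). dATP, dGTP, dCTP and BrdUTP at 1.0 μM each, in HEPES 50 mM pH 7.3, MgCl2 10 mM. RT 30–100 pM, 33°C for 180 min, then NaOH dehybridization and anti-BrdU-AP tracer read at 405 nm. IC50 from seven triphosphate concentrations; two to four runs in duplicate.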

The nature of assay [13]: Inhibition of HIV1 reverse transcriptase 75I/77L/116Y/151M/184V mutant in presence of 5 mM ATP by heteropolymeric DNA polymerase assay. Also noted: species or system Human immunodeficiency virus 1. The essentials: as §1
Assay [14] in a line: Inhibition of HIV1 pNL4-3 reverse transcriptase 115F mutant in presence of 5 mM ATP by heteropolymeric DNA polymerase assay. Set-up: species or system Human immunodeficiency virus 1. Summed up:
as §1

In assay [15] the target is T1, Human immunodeficiency virus type 1 reverse transcriptase. Briefly: Inhibition of HIV1 LAI reverse transcriptase wild type LAI by heteropolymeric DNA polymerase assay. Summed up:
as §5

Assay [16] is described as follows: Inhibition of HIV1 reverse transcriptase 41L/69S-SG/210W/215Y mutant in presence of 5 mM ATP by heteropolymeric DNA polymerase assay. Set-up: species or system Human immunodeficiency virus 1. Summed up:
as §1

Assay [17] in a line: Inhibition of HIV1 reverse transcriptase 41L/67N/70R/210W/215Y mutant in presence of 20 uM dNTP by heteropolymeric DNA polymerase assay. Set-up: species or system Human immunodeficiency virus 1. The essentials: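 DNA polymerase assay with 5 mM ATP and purified HIV-1 RT (HXB2 background) on a plate-bound primer with a 5′-A12-(GTCA)5-3′ template. Each dNTP (dATP, dGTP, dCTP, BrdUTP) is set at either 1 μM or 20 μM. Incubation 180 min at 33°C, anti-BrdU-AP readout at 405 nm. IC50 from at least two experiments in duplicate. Fold change is relative to wild-type RT at the same dNTP level.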

Assay [18] is described as follows: Inhibition of HIV1 HXB2 reverse transcriptase 41L/67N/70R/215Y/219Q mutant in presence of 5 mM ATP by heteropolymeric DNA polymerase assay.
Assay [19] in a line: Inhibition of HIV1 reverse transcriptase 41L/69S-SG/210W/215Y mutant by heteropolymeric DNA polymerase assay. Also noted: species or system Human immunodeficiency virus 1. Summed up:
as §2

The target in assay [20] is T1, Human immunodeficiency virus type 1 reverse transcriptase. Briefly: Inhibition of HIV1 LAI reverse transcriptase wild type in presence of 5 mM ATP by heteropolymeric DNA polymerase assay. The essentials: as §3
Assay [21] can be described thus: Inhibition of HIV1 reverse transcriptase 184V mutant in presence of 5 mM ATP by heteropolymeric DNA polymerase assay. Also noted: species or system Human immunodeficiency virus 1. Summed up:
as §1

Assay [22] is described as follows: Inhibition of HIV1 LAI reverse transcriptase 65R mutant in presence of 5 mM ATP by heteropolymeric DNA polymerase assay. Also noted: species or system Human immunodeficiency virus 1. The essentials: as §1
Assay [23] is described as follows: Inhibition of HIV1 reverse transcriptase wild type HXB2(b) in presence of 5 mM ATP by heteropolymeric DNA polymerase assay. Set-up: species or system Human immunodeficiency virus 1. Summed up: as §3

Usually IC50 stands for the concentration needed to halve the response being measured. Consider `Cc1cn([C@H]2CO[C@@H](COP(=O)(O)OP(=O)(O)OP(=O)(O)O)O2)c(=O)[nH]c1=O`, for which the IC50 in [1] was found to be 700 nM; in assay [2], 7100 nM; in [3] it was 80 nM; in assay [4], 300 nM; in assay [5], 6100 nM; in assay [6], 380 nM. The IC50 worked out at 2100 nM in [7]; 380 nM in assay [8]; 380 nM in assay [9]; 180 nM in assay [10]; 1600 nM in assay [11]; 100 nM in assay [12]. Moreover, the IC50 in assay [13] was 15000 nM; in [14] it was 200 nM; in assay [15], 110 nM; in [16] it was 1600 nM; in assay [17], 2400 nM; in assay [18], 840 nM. Also, the IC50 was 110 nM in assay [19]; 190 nM in [20]; 500 nM in assay [21]; 750 nM in assay [22]; 380 nM in assay [23].
In the case of `Cc1cn([C@H]2C[C@H](N=[N+]=[N-])[C@@H](COP(=O)(O)OP(=O)(O)OP(=O)(O)O)O2)c(=O)[nH]c1=O` [ZIDOVUDINE TRIPHOSPHATE], the IC50 came out at 900 nM in assay [1]; 10600 nM in assay [2]; 130 nM in assay [3]; 420 nM in assay [4]; 9000 nM in assay [5]; 460 nM in assay [6]. In addition, the half-maximal inhibitory concentration (IC50) in assay [7] was 5100 nM; in [8] it was 460 nM; in assay [9] it was 460 nM; in [10], 250 nM; in assay [11] it was 4400 nM; in [12] it was 130 nM. For the same compound, the IC50 in assay [13] was 22000 nM; in [14], 550 nM; in assay [15] it was 80 nM; in [16], 4400 nM; in assay [17] it was 16000 nM; in assay [18] it was 2500 nM. The IC50 in assay [19] turned out to be 160 nM; in assay [20], 300 nM; in assay [21] it was 520 nM; in [22], 610 nM; in [23] it was 480 nM.
Regarding `C[C@H](Cn1cnc2c(N)ncnc21)OCP(=O)(O)OP(=O)(O)OP(=O)(O)O`, the IC50 is 5900 nM in assay [1]; 2900 nM in assay [2]; 1100 nM in assay [3]; 4000 nM in [4]; 11000 nM in [5]; 3300 nM in assay [6]. Moreover, the IC50 was 8000 nM in assay [7]; 3300 nM in assay [8]; 3300 nM in assay [9]; 2200 nM in assay [10]; 24000 nM in assay [11]; 1200 nM in assay [12]. For the same compound, the half-maximal inhibitory concentration (IC50) amounted to 4600 nM in assay [13]; 3700 nM in assay [14]; 550 nM in [15]; 24000 nM in [16]; 49000 nM in assay [17]; 10500 nM in [18]. Moreover, the concentration for half-maximal inhibition (IC50) in assay [19] worked out at 3700 nM; in [20] it was 1300 nM; in [21], 2300 nM; in [22], 21000 nM; in assay [23] it was 3200 nM.
